Data published in publication PMC10339703 (Clinical and Translational Science, 2023).
“Also recorded” adds a separate entry of the source.

Tested on: healthy subjects
Assay: Safety and tolerability
Format: in vivo, human
Conditions: for subjects with ADRs, percentage: SAD
How it was run: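 Randomized, double-blind, placebo-controlled (6:2, n = 8/cohort) single oral doses in healthy adults after ≥10 h fast, with sentinel pair observed 24 h first. TEAEs were graded by nature, incidence, severity, seriousness and outcome, coded in MedDRA 23.0. ADR: any AE whose causality to test compound could not be ruled out. Labs, vital signs, examinations and 12-lead ECGs were also monitored.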

[1] = SAD study, all subjects who received bersiporocin

## O[C@H]1CCCN[C@@H]1CCCn1cnc2c(Cl)c(Cl)ccc21 [Bersiporocin]
SAD single 100 mg capsule
  ADRs, number of events: 3
  Abdominal discomfort (ADR), subjects n (%): 0
  Abdominal distension (ADR), subjects n (%): 0
  Abdominal pain (ADR), subjects n (%): 0
  Abdominal pain upper (ADR), subjects n (%): 0
  Constipation (ADR), subjects n (%): 0
  Decreased appetite (ADR), subjects n (%): 0
  Diarrhea (ADR), subjects n (%): 0
  Dysgeusia (ADR), subjects n (%): 0
  Epigastric discomfort (ADR), subjects n (%): 0
  Gastroesophageal reflux disease (ADR), number of events: 1
  Gastroesophageal reflux disease (ADR), subjects n (%): 1 (16.7)
  Headache (ADR), subjects n (%): 0
  Hypersensitivity (ADR), subjects n (%): 0
  Hypotension (ADR), subjects n (%): 0
  Malaise (ADR), subjects n (%): 0
  Nausea (ADR), number of events: 1
  Nausea (ADR), subjects n (%): 1 (16.7)
  Neutropenia (ADR), number of events: 1
  Neutropenia (ADR), subjects n (%): 1 (16.7)
  Oropharyngeal pain (ADR), subjects n (%): 0
  Photosensitivity reaction (ADR), subjects n (%): 0
  Subjects with ADRs, n (%): 3 (50.0)
  Tachycardia (ADR), subjects n (%): 0
  Vertigo (ADR), subjects n (%): 0
  Vomiting (ADR), subjects n (%): 0
SAD single 100 mg solution
  ADRs, number of events: 12
  Abdominal discomfort (ADR), subjects n (%): 0
  Abdominal distension (ADR), subjects n (%): 0
  Abdominal pain (ADR), subjects n (%): 0
  Abdominal pain upper (ADR), subjects n (%): 0
  Constipation (ADR), subjects n (%): 0
  Decreased appetite (ADR), subjects n (%): 0
  Diarrhea (ADR), subjects n (%): 0
  Dysgeusia (ADR), number of events: 1
  Dysgeusia (ADR), subjects n (%): 1 (16.7)
  Epigastric discomfort (ADR), subjects n (%): 0
  Gastroesophageal reflux disease (ADR), subjects n (%): 0
  Headache (ADR), number of events: 2
  Headache (ADR), subjects n (%): 2 (33.3)
  Hypersensitivity (ADR), subjects n (%): 0
  Hypotension (ADR), subjects n (%): 0
  Malaise (ADR), subjects n (%): 0
  Nausea (ADR), number of events: 5
  Nausea (ADR), subjects n (%): 5 (83.3)
  Neutropenia (ADR), subjects n (%): 0
  Oropharyngeal pain (ADR), subjects n (%): 0
  Photosensitivity reaction (ADR), subjects n (%): 0
  Subjects with ADRs, n (%): 5 (83.3)
  Tachycardia (ADR), subjects n (%): 0
  Vertigo (ADR), subjects n (%): 0
  Vomiting (ADR), number of events: 4
  Vomiting (ADR), subjects n (%): 4 (66.7)
SAD single 300 mg capsule
  ADRs, number of events: 15
  Abdominal discomfort (ADR), subjects n (%): 0
  Abdominal distension (ADR), number of events: 1
  Abdominal distension (ADR), subjects n (%): 1 (16.7)
  Abdominal pain (ADR), number of events: 2
  Abdominal pain (ADR), subjects n (%): 2 (33.3)
  Abdominal pain upper (ADR), subjects n (%): 0
  Constipation (ADR), subjects n (%): 0
  Decreased appetite (ADR), number of events: 1
  Decreased appetite (ADR), subjects n (%): 1 (16.7)
  Diarrhea (ADR), number of events: 2
  Diarrhea (ADR), subjects n (%): 2 (33.3)
  Dysgeusia (ADR), subjects n (%): 0
  Epigastric discomfort (ADR), subjects n (%): 0
  Gastroesophageal reflux disease (ADR), subjects n (%): 0
  Headache (ADR), number of events: 1
  Headache (ADR), subjects n (%): 1 (16.7)
  Hypersensitivity (ADR), subjects n (%): 0
  Hypotension (ADR), subjects n (%): 0
  Malaise (ADR), number of events: 1
  Malaise (ADR), subjects n (%): 1 (16.7)
  Nausea (ADR), number of events: 4
  Nausea (ADR), subjects n (%): 3 (50.0)
  Neutropenia (ADR), subjects n (%): 0
  Oropharyngeal pain (ADR), subjects n (%): 0
  Photosensitivity reaction (ADR), subjects n (%): 0
  Subjects with ADRs, n (%): 4 (66.7)
  Tachycardia (ADR), subjects n (%): 0
  Vertigo (ADR), subjects n (%): 0
  Vomiting (ADR), number of events: 3
  Vomiting (ADR), subjects n (%): 3 (50.0)
SAD single 500 mg tablet
  ADRs, number of events: 23
  Abdominal discomfort (ADR), subjects n (%): 0
  Abdominal distension (ADR), subjects n (%): 0
  Abdominal pain (ADR), number of events: 1
  Abdominal pain (ADR), subjects n (%): 1 (16.7)
  Abdominal pain upper (ADR), number of events: 1
  Abdominal pain upper (ADR), subjects n (%): 1 (16.7)
  Constipation (ADR), number of events: 1
  Constipation (ADR), subjects n (%): 1 (16.7)
  Decreased appetite (ADR), number of events: 1
  Decreased appetite (ADR), subjects n (%): 1 (16.7)
  Diarrhea (ADR), number of events: 4
  Diarrhea (ADR), subjects n (%): 4 (66.7)
  Dysgeusia (ADR), subjects n (%): 0
  Epigastric discomfort (ADR), number of events: 1
  Epigastric discomfort (ADR), subjects n (%): 1 (16.7)
  Gastroesophageal reflux disease (ADR), subjects n (%): 0
  Headache (ADR), number of events: 2
  Headache (ADR), subjects n (%): 2 (33.3)
  Hypersensitivity (ADR), number of events: 1
  Hypersensitivity (ADR), subjects n (%): 1 (16.7)
  Hypotension (ADR), number of events: 1
  Hypotension (ADR), subjects n (%): 1 (16.7)
  Malaise (ADR), subjects n (%): 0
  Nausea (ADR), number of events: 5
  Nausea (ADR), subjects n (%): 5 (83.3)
  Neutropenia (ADR), subjects n (%): 0
  Oropharyngeal pain (ADR), number of events: 1
  Oropharyngeal pain (ADR), subjects n (%): 1 (16.7)
  Photosensitivity reaction (ADR), subjects n (%): 0
  Subjects with ADRs, n (%): 6 (100)
  Tachycardia (ADR), number of events: 1
  Tachycardia (ADR), subjects n (%): 1 (16.7)
  Vertigo (ADR), number of events: 1
  Vertigo (ADR), subjects n (%): 1 (16.7)
  Vomiting (ADR), number of events: 2
  Vomiting (ADR), subjects n (%): 2 (33.3)
SAD single 600 mg capsule
  ADRs, number of events: 15
  Abdominal discomfort (ADR), number of events: 1
  Abdominal discomfort (ADR), subjects n (%): 1 (16.7)
  Abdominal distension (ADR), subjects n (%): 0
  Abdominal pain (ADR), subjects n (%): 0
  Abdominal pain upper (ADR), subjects n (%): 0
  Constipation (ADR), subjects n (%): 0
  Decreased appetite (ADR), subjects n (%): 0
  Diarrhea (ADR), number of events: 2
  Diarrhea (ADR), subjects n (%): 2 (33.3)
  Dysgeusia (ADR), subjects n (%): 0
  Epigastric discomfort (ADR), subjects n (%): 0
  Gastroesophageal reflux disease (ADR), subjects n (%): 0
  Headache (ADR), number of events: 1
  Headache (ADR), subjects n (%): 1 (16.7)
  Hypersensitivity (ADR), subjects n (%): 0
  Hypotension (ADR), subjects n (%): 0
  Malaise (ADR), subjects n (%): 0
  Nausea (ADR), number of events: 6
  Nausea (ADR), subjects n (%): 5 (83.3)
  Neutropenia (ADR), subjects n (%): 0
  Oropharyngeal pain (ADR), subjects n (%): 0
  Photosensitivity reaction (ADR), number of events: 1
  Photosensitivity reaction (ADR), subjects n (%): 1 (16.7)
  Subjects with ADRs, n (%): 5 (83.3)
  Tachycardia (ADR), subjects n (%): 0
  Vertigo (ADR), subjects n (%): 0
  Vomiting (ADR), number of events: 4
  Vomiting (ADR), subjects n (%): 4 (66.7)
SAD starting dose group (100 mg, 150 mL solution)
  subjects with nausea and vomiting, percentage: 83.3%
[1]
  ADRs, number of events: 68
  TEAEs, number of events: 90
  subjects with TEAEs, number: 23
  subjects with TEAEs, percentage: 77%
Capsule group (after formulation change)
  subjects with ADRs, percentage: 50%
Solution group
  subjects with ADRs, percentage: 83%
Across the study (SAD and MAD)
  severe, life‐threatening, or fatal ADRs: no severe, life‐threatening, or fatal ADRs
  severity of most ADRs: mild in severity
Single oral dose up to 600 mg and multiple oral doses up to 200 mg twice daily for 14 days
  severe or serious adverse events: No severe or serious adverse events were observed; also recorded: No severe or serious AEs were observed
